Reference: ChEMBL document CHEMBL1124971, “Cyclization-activated prodrugs. Basic carbamates of 4-hydroxyanisole” (J Med Chem, 1990)

Experiments:
[1] = Half-life at 37 degree Celsius in aqueous solution at pH 7.4; format: ADME
How it was run: (§1)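 Carbamate hydrochloride salt (about 0.5 mg) taken up in buffer pre-warmed to 37 °C, final about 1 mM, and held at 37 °C. Samples were injected straight onto C-18 reverse-phase HPLC at intervals, or quenched in 1 N HCl first. Carbamate and 4-methoxyphenol were read at 220 nm. Half-life is the time to 50% conversion, fitted by first-order kinetics. Each value is the mean of at least two separate runs.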

[2] = pKa of the compound; format: physicochemical
[3] = Half-life at 37 degree Celsius in aqueous solution at pH 4.2; format: ADME; how it was run: as §1
[4] = Half-life at 37 degree Centigrade, towards Murine plasma esterases at pH 7.4; format: ADME; conditions: mouse
How it was run: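 Carbamate HCl salt dissolved in dilute H3PO4, then added to fresh murine plasma with pH 7.4 phosphate buffer (plasma:buffer 1.6:0.40) at 37 °C, final 5×10^-4 M. pH held at 7.4 by pH-stat. Aliquots taken at intervals were quenched in 7% HClO4 and centrifuged, and the supernatant was analysed.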

[5] = Half-life at 37 degree Celsius in aqueous solution at pH 6.8; format: ADME; how it was run: as §1
[6] = Half-life at 37 degree Celsius in aqueous solution at pH 5.2; format: ADME; how it was run: as §1
[7] = Half-life at 37 degree Centigrade, in aqueous solution at pH 7.4; format: ADME; how it was run: as §1

Structure (SMILES) | half-life [1] [min] | pKa [2] | also measured
CCNCCN(CC)C(=O)Oc1ccc(OC)cc1.Cl | 118 | – | –
COc1ccc(OC(=O)NCCCN)cc1.Cl | 910 | 9.6 | –
CNCCN(C)C(=O)Oc1ccc(OC)cc1.Cl | – | – | half-life [3]: > 15 days; half-life [4]: 56 min; half-life [5]: 140 min; half-life [6]: 2.41 days; half-life [7]: 36.3 min
COc1ccc(OC(=O)N(C)CCN(C)C)cc1.Cl | 39.6 | – | –
CNCCCN(C)C(=O)Oc1ccc(OC)cc1.Cl | 942 | – | –
CNCCNC(=O)Oc1ccc(OC)cc1.Cl | 335 | – | –
COc1ccc(OC(=O)NCCN)cc1.Cl | 724 | 8.65 | –
CNCCOC(=O)Oc1ccc(OC)cc1.Cl | < 0.3 | – | –
COc1ccc(OC(=O)N(C)CCN)cc1.Cl | 304 | 8.9 | –
